Rows were chosen to be rich in hits. Some 5% of all compounds tested hit in one or more screens of this group.
Beta apoptosis: blocks beta cell apoptosis; INS-1E cytokine-induced death, ATP luminescence, 48 h; percent of positive-control rescue, neutral wells zero; protection from apoptosis, % (no concentration beside the values); actives 0.8% (n = 300,000);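 active means Every replicate reaches about 75%, or at least half do and their mean reaches it too, limit read from the data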;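 further: 0% = cytokine-treated negative control wells and 100% = positive control rescue; higher means more ATP so stronger rescue from cytokine killing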
T cruzi repl: blocks replication of Trypanosoma cruzi | T. cruzi beta-gal in NIH3T3, luminescence, 90 h | inhibition, % (test concentration not listed) | actives 1.4% (n = 300,000) | AID 1885;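 active means mean inhibition across valid replicates above about 55%, limit read from the data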;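 further: signal also drops with host cell toxicity which is not excluded here; 0% = plate median of DMSO wells and 100% = zero luminescence signal; higher percent means less beta-gal luminescence so fewer parasites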
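Material: NIH/3T3 host cells with β-galactosidase reporter T. cruzi; Input: 5,000 host fibroblasts per well; Medium: DMEM, 2% fetal bovine serum; Compound: 50 nL DMSO compound solution per well; Schedule: 3 h host attachment, then at least 90 h co-culture; Detection: luminescent β-galactosidase signal after 60 min lysis.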
Mdm2-MdmX inh: disrupts the human Mdm2-MdmX interaction; O15151+Q00987; SaOS-2 split-luciferase Mdm2/MdmX complementation, luminescence; inhibition, % at 8 µM; actives 3% (n = 330,000); AID 485346;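 active means inhibition of at least 50% at 8 µM in the primary screen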
Target sequence (O15151 whole entry, looked up): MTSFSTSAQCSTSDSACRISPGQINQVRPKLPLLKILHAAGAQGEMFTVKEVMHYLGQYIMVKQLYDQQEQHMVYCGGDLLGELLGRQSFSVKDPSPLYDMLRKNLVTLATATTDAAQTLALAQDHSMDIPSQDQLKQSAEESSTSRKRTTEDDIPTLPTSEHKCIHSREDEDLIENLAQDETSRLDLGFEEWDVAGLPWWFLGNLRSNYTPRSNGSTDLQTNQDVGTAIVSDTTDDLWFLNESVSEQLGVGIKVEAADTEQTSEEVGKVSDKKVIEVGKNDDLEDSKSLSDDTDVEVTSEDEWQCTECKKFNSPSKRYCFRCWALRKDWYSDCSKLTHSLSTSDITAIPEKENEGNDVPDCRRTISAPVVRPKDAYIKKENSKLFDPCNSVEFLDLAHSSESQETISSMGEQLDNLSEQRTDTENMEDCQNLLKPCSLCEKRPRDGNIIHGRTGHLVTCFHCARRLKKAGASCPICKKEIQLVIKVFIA
Target sequence (Q00987 whole entry, looked up): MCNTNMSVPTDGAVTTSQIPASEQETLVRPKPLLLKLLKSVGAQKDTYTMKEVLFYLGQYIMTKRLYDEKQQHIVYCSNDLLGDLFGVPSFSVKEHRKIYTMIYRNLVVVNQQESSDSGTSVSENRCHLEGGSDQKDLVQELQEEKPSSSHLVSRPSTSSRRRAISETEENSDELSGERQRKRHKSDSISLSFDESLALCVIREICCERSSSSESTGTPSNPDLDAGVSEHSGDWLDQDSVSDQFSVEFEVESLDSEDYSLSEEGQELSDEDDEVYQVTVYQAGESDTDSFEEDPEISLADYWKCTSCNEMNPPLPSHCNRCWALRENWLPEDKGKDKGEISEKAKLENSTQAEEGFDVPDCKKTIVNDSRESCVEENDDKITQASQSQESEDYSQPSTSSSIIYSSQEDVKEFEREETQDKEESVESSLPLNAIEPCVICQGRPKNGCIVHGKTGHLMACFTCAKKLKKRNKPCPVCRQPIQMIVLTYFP
CSC inhib: blocks cancer stem cells; cancer stem cell-like cells viability, luminescence; AID 2717; inhibition, % at 7.5 µM; actives 1.1% (n = 300,000); in the data active means inhibition above about 75%; tested in HMLE shEcad cells
UPR XBP1 act: adaptive UPR (XBP1) activation; CHO-XBP1 luciferase reporter, IRE1-XBP1 UPR activation, luminescence; percent of tunicamycin response, DMSO as zero; activation, % at 20 µM; actives 0.33% (n = 330,000); AID 463104;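 active means versus positive control, 20 µM dose yields 30% or more activation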;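 further: 100% = tunicamycin at 10 µg/mL and 0% = DMSO only wells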
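Assay system: IRE1-XBP1 luciferase reporter CHO line. Input: 1000 cells/well. Buffer or medium: F12 with 10% serum. Doses: 20 µM, 1% DMSO. Times: overnight seeding at 37 °C, 6 h compound treatment at 37 °C. Technique: Steady-Glo luciferase glow luminescence, 10 min after reagent addition.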
UPR CHOP act: activators of apoptotic arm of unfolded protein response (CHOP); actives 0.34% (n = 330,000); AID 449763; activation, % at 10 µM; CHO-CHOP luciferase reporter, UPR activation, luminescence; percent of tunicamycin response over DMSO baseline;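 active means at 10 µM dose, activation of 40% or more, normalized to positive control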;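 further: 100% = tunicamycin at 10 µg/mL and 0% = DMSO alone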
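Assay system: CHO cells with stable CHOP pathway luciferase reporter; Buffer or medium: F12 plus 10% serum; Times: 16-18 h cell attachment, then 6 h compound exposure, 37 °C; Signal: luciferase luminescence; Read-out basis: percent activation relative to tunicamycin control; Control set: tunicamycin high control, DMSO low control.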
Mdm2-MdmX conf: confirmation of human Mdm2/MdmX interaction inhibitors. shares compounds with Mdm2-MdmX inh. Mdm2-MdmX binding, luminescent assay. inhibition, % at 8 µM. actives 55% (n = 10,000); in the data active means inhibition above about 40%
FLuc counter: inhibits full-length luciferase, flagging false Mdm2/MdmX hits; shares compounds with Mdm2-MdmX inh; SaOS-2 full-length luciferase counterscreen, luminescence; inhibition, % at 8 µM; actives 77% (n = 6,200);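 active means mean inhibition at 8 µM reaching about 37%, which flags the compound as non-specific, limit read from the data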;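 further: p53-null SaOS-2 cells with luciferase driven by a doxycycline-inducible promoter; compound on cells about two nights before reading with doxycycline added after day one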
An asterisk follows results filed as active; x = not tested or not shown.

SMILES	Beta apoptosis	T cruzi repl	Mdm2-MdmX inh	CSC inhib	UPR XBP1 act	UPR CHOP act	Mdm2-MdmX conf	FLuc counter
COc1cc([C@@H]2c3cc4c(cc3[C@@H](O)[C@@H](CO)[C@@H]2CO)OCO4)cc(OC)c1O[Si](C)(C)C(C)(C)C	-7	27	53*	58	7	0	4	x
CCn1c(=O)cc(SCC(=O)N2CCN(C(=O)c3ccco3)CC2)c2ccccc21	-7	11	53*	-4	2	-1	32	x
COc1ccc(-c2cc(C(=O)N3CCN(c4ccccc4O)CC3)c3ccccc3n2)cc1OC	1	3	65*	15	6	6	35	x
Clc1ccc(Cn2ncc3c(N4CCCC4)ncnc32)cc1	0	3	21	1	4	-3	x	x
CCOCCN1CCN(c2c(CC)c(C)nc3cc(-c4cc(OC)cc(OC)c4)nn23)CC1	5	16	16	-4	3	0	x	x
O=C(NCc1ccccc1)C1=C[C@@H](c2csc3ccccc23)C[C@@H](OCc2ccc(CO)cc2)O1	123*	39	72*	22	0	4	32	x
COc1cc(OC)cc(C(=O)N[C@H](C(=O)OCC(=O)c2ccc(C)c([N+](=O)[O-])c2)C(C)C)c1	0	x	15	-1	-4	-1	x	x
CC(C)(C)NC(=O)C(c1ccncc1)N(CC1CCCO1)C(=O)Cn1nnc(-c2ccc(F)cc2)n1 (stereo not drawn)	-4	-9	22	-7	-2	0	x	x
O=C(Nc1ccc(Br)c(C(F)(F)F)c1)c1ccc(C(F)(F)F)cc1	74*	47	96*	110*	8	15	59*	29
Cc1[nH]c2ccccc2c1/C=C/c1nc2ccccc2c(=O)n1-c1cccc([N+](=O)[O-])c1	3	21	70*	x	10	8	17	x
Cc1ccc(NC(=O)CCN2CCOCC2)cc1C	0	-7	8	-4	-2	-1	x	x
CC(=O)c1cccc(NC(=O)c2ccc([N+](=O)[O-])o2)c1	-3	21	5	28	2	1	x	x
CCNc1nc2c(c(=O)n(C)c(=O)n2C)n1CCCc1ccccc1	8	8	19	-8	-5	-2	x	x
CCOc1ccc(Br)cc1S(=O)(=O)Nc1cccc(S(=O)(=O)N(C)c2ccccc2)c1	x	10	31	26	-5	-2	x	x
Cc1cccc(NC(=O)CNC(=O)CSc2ncccn2)c1C	3	x	4	2	-1	0	x	x
CCOc1ccc(/C(C)=N/N2C(=O)C(CC(=O)Nc3ccc(OC)cc3[N+](=O)[O-])SC2=Nc2cccc(C)c2C)cc1 (stereo not drawn)	10	-14	31	-10	0	-2	x	x
N=c1c2c(n(Cc3cccc(Cl)c3)c3c1CCC3)CCCC2	94*	58*	58*	9	2	2	42*	64*
O=C(CSc1ccc(-c2nc3ccccc3[nH]2)cn1)Nc1ccc(S(=O)(=O)N2CCCC2)cc1	10	-5	-7	5	-3	5	x	x
COc1cc(NC(=O)c2c(-c3ccccc3Cl)noc2C)c2ncccc2c1	15	28	24	46	1	1	x	x
CC(C)(C)c1ccc(-c2noc(CCC(=O)Nc3cccnc3)n2)cc1	5	2	55*	x	-13	-9	53*	22
CCN1CCN(CCCNC(=O)c2ccc(/C=C3/Oc4ccccc4N(Cc4cccc(C)c4)C3=O)cc2)CC1	27	48	100*	-4	1	15	33	x
COC(=O)c1c(NC(=O)COC(=O)c2ccc(C)s2)sc2c1CCCCC2	1	5	52*	20	2	0	13	x
CN1CCN(C(c2cccc(Cl)c2)c2ccccc2Cl)CC1 (stereo not drawn)	0	40	55*	-2	-2	1	44*	65*
Cn1cc(CN2CCC(Oc3ccc(C(=O)N4CCCCC4)cc3)CC2)cn1	-13	2	16	-2	-3	-1	x	x
CC(=O)c1c(C)[nH]c(C(=O)CSc2nnc(C)s2)c1C	-1	-5	-4	-11	0	2	x	x
SMILES	Beta apoptosis	T cruzi repl	Mdm2-MdmX inh	CSC inhib	UPR XBP1 act	UPR CHOP act	Mdm2-MdmX conf	FLuc counter
Cc1cc(NC(=S)NC(=O)c2ccccc2)ccc1-c1cc2ccccc2oc1=O	17	-14	42	42	1	0	x	x
Oc1ccccc1-c1nc(NCc2cccnc2)c2ccccc2n1	-11	18	70*	63	-1	1	49*	78*
CCc1ccccc1NC(=O)CN1CCN(C(=O)CNC(=O)c2ccc(-c3ccccc3)cc2)CC1	13	x	50*	x	-1	1	25	x
c1ccc(-c2ccc3[nH]ccc3c2)cc1	-5	x	-26	-4	8	6	x	x
Cc1cccc(-n2cc(CNCCN3CCOC3=O)c(-c3cccc(F)c3)n2)c1	-7	-6	-5	-3	3	1	x	x
O=C(COC(=O)c1c2c(nc3ccccc13)/C(=C\c1cccs1)CCC2)Nc1ccccc1	3	74*	52*	101*	4	2	11	x
Cc1cccc(C)c1NC(=O)c1ccc(-c2ccc(Cl)cc2Cl)o1	0	29	56*	53	-6	-1	46*	45*
COc1ccc(Cl)cc1NC(=O)CN(C)C(=O)c1cc(C)oc1C	-3	x	29	-11	-1	0	x	x
COc1ccc(C(=O)/C(C#N)=N/Nc2ccc([N+](=O)[O-])cc2)cc1	107*	-11	90*	18	16	2	92*	51*
C=C(C(=O)Oc1ccccc1C(C)(C)C)c1ccccc1	7	x	96*	103*	1	193*	49*	34
Cc1nc(N2CCN(c3ccccc3O)CC2)c2c(-c3ccccc3)csc2n1	-9	-6	52*	46	6	2	55*	59*
CC(C)CC(=O)O/N=C1\C(=O)N(Cc2ccc(Cl)cc2)c2ccc([N+](=O)[O-])cc21	22	58*	60*	x	1	1	26	x
O=C(NCCc1ccccc1)C(c1cccs1)N(C(=O)CCl)c1ccc(Cl)cc1 (stereo not drawn)	18	26	99*	64	-7	-1	100*	52*
